What was measured:
[1] = Dissociation constant, borocycle pKa of the compound; assay type: physicochemical
Plasma kallikrein = Plasma kallikrein (Homo sapiens, UniProt P03952); test: Inhibition of human C-terminal 6-His-tagged KLKB1 (G20-A638 residues) expressed in mouse NS0 cells using PFR-AMC as substrate incubated for 40 mins by FLINT assay
Coagulation factor X = Coagulation factor X (Homo sapiens, UniProt P00742); test: Inhibition of recombinant human C-terminal 10-His-tagged factor Xa (L24 to K488 residues) expressed in baculovirus infected Sf21 insect cells using Mca-RPKPVE-Nval-WRK(Dnp)-NH2 as substrate incubated for 40 mins by FLINT assay
Kallikrein-1 [2] = biological target: T1, Kallikrein-1 (Homo sapiens, UniProt P06870); test: Inhibition of human recombinant N-terminal His-tagged and enterokinase cleavage site-fused KLK1 (19 to 262 residues) expressed in baculovirus infected Sf9 insect cells using R110 labelled GSK3162232A as substrate measured at 30 secs interval for 5 mins by FLINT assay
Neutrophil elastase = biological target: T2, Neutrophil elastase (Homo sapiens, UniProt P08246); test: Inhibition of human neutrophil elastase using MeOSuc-AAPV-AMC as substrate incubated for 40 mins by FLINT assay
T2 sequence (P08246 whole entry): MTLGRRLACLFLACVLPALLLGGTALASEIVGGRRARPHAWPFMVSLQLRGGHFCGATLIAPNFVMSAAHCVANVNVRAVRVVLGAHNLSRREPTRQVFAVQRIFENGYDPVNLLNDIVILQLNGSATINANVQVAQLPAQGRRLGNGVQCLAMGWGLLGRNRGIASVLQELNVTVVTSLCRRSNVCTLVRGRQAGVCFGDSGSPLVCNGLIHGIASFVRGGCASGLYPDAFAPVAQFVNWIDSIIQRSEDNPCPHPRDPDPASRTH

Prothrombin = Prothrombin (Homo sapiens, UniProt P00734); test: Inhibition of human recombinant C-terminal 10-His-tagged thrombin (M1 to E622 residues) expressed in mouse NS0 cells using BOC-VPR-AMC as substrate incubated for 40 mins by FLINT assay
[3] = biological target: T3, Suppressor of tumorigenicity 14 protein (Homo sapiens, UniProt Q9Y5Y6); test: Inhibition of recombinant human N-terminal Met and 6-His-tagged matriptase (G596 to V855 residues) expressed in Escherichia coli using Boc-QAR-AMC as substrate incubated for 40 mins by FLINT assay
T3 sequence (Q9Y5Y6 whole entry): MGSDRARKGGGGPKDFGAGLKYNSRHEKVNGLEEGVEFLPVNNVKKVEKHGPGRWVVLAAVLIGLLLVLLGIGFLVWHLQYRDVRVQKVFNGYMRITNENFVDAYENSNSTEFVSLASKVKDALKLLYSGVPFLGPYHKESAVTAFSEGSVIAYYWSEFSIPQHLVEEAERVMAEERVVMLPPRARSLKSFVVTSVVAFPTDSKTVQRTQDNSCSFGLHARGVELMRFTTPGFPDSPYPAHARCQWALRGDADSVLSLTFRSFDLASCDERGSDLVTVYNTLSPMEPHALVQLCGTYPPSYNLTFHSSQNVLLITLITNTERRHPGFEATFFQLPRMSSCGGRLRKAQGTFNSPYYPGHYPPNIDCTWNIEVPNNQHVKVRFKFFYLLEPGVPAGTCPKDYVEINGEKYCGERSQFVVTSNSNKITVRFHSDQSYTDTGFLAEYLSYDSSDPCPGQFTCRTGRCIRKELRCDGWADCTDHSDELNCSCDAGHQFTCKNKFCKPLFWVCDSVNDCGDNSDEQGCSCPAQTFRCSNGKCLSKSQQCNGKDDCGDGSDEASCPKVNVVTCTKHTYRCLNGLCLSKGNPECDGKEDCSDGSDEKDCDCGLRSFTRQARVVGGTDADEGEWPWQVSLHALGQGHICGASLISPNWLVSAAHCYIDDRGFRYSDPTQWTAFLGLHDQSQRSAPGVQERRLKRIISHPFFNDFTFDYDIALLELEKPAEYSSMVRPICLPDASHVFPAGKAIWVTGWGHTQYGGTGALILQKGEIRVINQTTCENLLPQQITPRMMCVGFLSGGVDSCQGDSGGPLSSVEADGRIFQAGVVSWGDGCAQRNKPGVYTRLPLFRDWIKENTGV

Kallikrein-14 = biological target: T4, Kallikrein-14 (Homo sapiens, UniProt Q9P0G3); test: Inhibition of recombinant human C-terminal 10-His-tagged KLK14 (Q19 to M248 residues) expressed in mouse NS0 cells using BOC-VPR-AMC as substrate incubated for 40 mins by FLINT assay
T4 sequence (Q9P0G3 whole entry): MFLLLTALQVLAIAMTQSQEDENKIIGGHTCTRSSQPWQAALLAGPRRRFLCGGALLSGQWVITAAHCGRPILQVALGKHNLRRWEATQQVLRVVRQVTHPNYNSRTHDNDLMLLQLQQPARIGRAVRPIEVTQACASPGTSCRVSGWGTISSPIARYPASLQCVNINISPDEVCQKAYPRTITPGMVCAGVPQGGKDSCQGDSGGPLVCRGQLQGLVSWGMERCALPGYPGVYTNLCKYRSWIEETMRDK

Kallikrein-8 = biological target: T5, Kallikrein-8 (Homo sapiens, UniProt O60259); test: Inhibition of recombinant human C-terminal 10-His-tagged KLK8 (Gln29 to Gly260 residues) expressed in mouse NS0 cells using BOC-VPR-AMC as substrate incubated for 40 mins by FLINT assay
T5 sequence (O60259 whole entry): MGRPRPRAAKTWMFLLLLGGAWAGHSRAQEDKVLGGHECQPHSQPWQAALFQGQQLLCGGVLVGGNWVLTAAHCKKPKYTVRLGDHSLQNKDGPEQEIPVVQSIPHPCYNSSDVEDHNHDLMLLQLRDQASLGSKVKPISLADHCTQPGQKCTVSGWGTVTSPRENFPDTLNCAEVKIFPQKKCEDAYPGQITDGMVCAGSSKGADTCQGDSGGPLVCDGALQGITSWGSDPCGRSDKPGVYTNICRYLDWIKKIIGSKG

[4] = biological target: Urokinase-type plasminogen activator (Homo sapiens, UniProt P00749); test: Inhibition of recombinant human C-terminal 10-His-tagged urokinase (M1 to L431 residues) expressed in mouse NS0 cells using Z-GGR-AMC as substrate incubated for 40 mins by FLINT assay
Kallikrein-7 = Kallikrein-7 (Homo sapiens, UniProt P49862); test: Inhibition of recombinant human C-terminal 10-His-tagged KLK7 (Glu23 to His252 residues) expressed in mouse NS0 cells using 5-FAM-E-A-L-Y-L-V-S-G-C(5-TAMRA) as substrate incubated for 40 mins by FLINT assay
Kallikrein-5 [5] = biological target: T6, Kallikrein-5 (Homo sapiens, UniProt Q9Y337); test: Inhibition of human recombinant 6His-Q-FLAG-tagged KLK5 expressed in baculovirus infected Sf9 insect cells using (Tos-Gly-Pro-Arg)2[R110].2TFA as substrate measured at 30 secs interval for 5 mins using 1 x 10'10M enzyme by FLINT assay
T6 sequence (Q9Y337 whole entry): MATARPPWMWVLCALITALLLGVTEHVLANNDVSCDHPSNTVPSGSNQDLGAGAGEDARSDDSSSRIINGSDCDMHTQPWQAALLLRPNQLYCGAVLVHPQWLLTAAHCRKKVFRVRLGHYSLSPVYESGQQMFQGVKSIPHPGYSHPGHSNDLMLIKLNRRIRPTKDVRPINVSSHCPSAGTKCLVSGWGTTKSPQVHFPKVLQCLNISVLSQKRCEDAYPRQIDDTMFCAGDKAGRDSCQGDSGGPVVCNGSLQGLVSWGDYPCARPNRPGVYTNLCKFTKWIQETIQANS

Homo sapiens = species on record: Homo sapiens; test: Selectivity ratio of IC50 for human C-terminal 6-His-tagged KLKB1 (G20 to A638 residues) expressed in mouse NS0 cells to IC50 for human recombinant 6His-Q-FLAG-tagged KLK5 expressed in baculovirus infected Sf9 insect cells
Kallikrein-5 [6] = biological target: T6, Kallikrein-5; test: Inhibition of human recombinant 6His-Q-FLAG-tagged KLK5 expressed in baculovirus infected Sf9 insect cells using (Tos-Gly-Pro-Arg)2[R110].2TFA as substrate measured at 30 secs interval for 5 mins by FLINT assay
Summary of the method: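 Standard KLK5 assay format. Its theoretical tight-binding limit corresponds to pIC50 8.4.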

Kallikrein-1 [7] = biological target: T1, Kallikrein-1; test: Inhibition of human recombinant N-terminal His-tagged and enterokinase cleavage site-fused KLK1 (19 to 262 residues) expressed in baculovirus infected Sf9 insect cells at 10 uM using R110 labelled GSK3162232A as substrate measured at 30 secs interval for 5 mins by FLINT assay relative to control

Row | SMILES | pKa [1] | IC50 (Plasma kallikrein) [µM] | IC50 (Coagulation factor X) [µM] | IC50 (Kallikrein-1 [2]) [µM] | IC50 (Neutrophil elastase) [µM] | IC50 (Prothrombin) [µM] | IC50 [3] [µM] | IC50 (Kallikrein-14) [µM] | IC50 (Kallikrein-8) [µM] | IC50 [4] [µM] | IC50 (Kallikrein-7) [µM] | IC50 (Kallikrein-5 [5]) [µM] | Ratio IC50 (Homo sapiens) | IC50 (Kallikrein-5 [6]) [µM] | inhibition (Kallikrein-1 [7]) [%]
1 | N=C(N)c1ccc(C2Cc3cc(Cl)c(F)cc3B(O)O2)cc1OCc1cccnc1 (racemic) | 4.26 | 0.2 | 5.01 | 3.98 to 6.31 | 1.26 | 2 | 15.8 | 0.2 | 0.251 | 79.4 | > 100 | 0.00126 |  |  | 
2 | N=C(N)c1ccc(C2Cc3ccccc3B(O)O2)cc1OCc1cccc(Cl)c1 (racemic) |  | 0.00501 | 2 | 1.58 | 15.8 | 0.398 | 0.0126 | 0.251 | 0.1 | 0.0631 | 39.8 | 0.00501 | 10 | 0.00794 | 
3 | N=C(N)c1ccc(Oc2ccc3c(c2)B(O)OC3)cc1 |  |  |  | 25.1 |  |  |  |  |  |  |  |  |  | 50.1 | 
4 | Cc1cccc2c1B(O)OC(c1ccc(C(=N)N)c(OCc3cccnc3)c1)C2 (racemic) |  | 0.0794 | 50.1 | > 10 | 0.794 | 3.16 | 1.26 | 0.398 | 1.58 | 5.01 | > 100 | 0.0251 | 10 | 0.0251 | 27
5 | N=C(N)c1ccc(CC2OB(O)c3cc(F)ccc32)cc1OCc1cccnc1 (racemic) | 4.77 | 0.794 | 5.01 | 0.316 to 3.98 | 1.58 | 2 | 63.1 | 12.6 | 7.94 | 79.4 | > 100 | 0.00158 | 10 | 0.0126 | 
6 | N=C(N)c1ccc(COc2ccc3c(c2)B(O)OC3)cc1 |  |  |  | 39.8 |  |  |  |  |  |  |  |  |  | 39.8 | 
7 | N=C(N)c1ccc(NCC2Cc3ccccc3B(O)O2)cc1 (racemic) |  |  |  | > 10 |  |  |  |  |  |  |  |  |  | 1.58 | 35
8 | N=C(N)c1ccc(C2OB(O)c3ccccc32)cc1 (racemic) |  |  |  | 79.4 |  |  |  |  |  |  |  |  |  | 398 | 
9 | N=C(N)c1ccc(CC2OB(O)c3ccc(F)cc32)cc1OCc1cccnc1 (racemic) | 4.66 | 0.794 | 63.1 | > 10 | 100 | 15.8 | 39.8 | 31.6 | 12.6 | > 100 | > 100 | 0.01 | 10 | 0.0158 | 10
10 | N=C(N)c1ccc(C2Cc3ccc(C(F)(F)F)cc3B(O)O2)cc1OCc1cccnc1 (racemic) | 4.54 | 0.01 | 1.58 | 0.398 | > 100 | 3.98 | 2 | 0.126 | 0.0251 | 12.6 | 39.8 | 0.000501 |  |  | 
11 | N=C(N)c1ccc(C2CCCB(O)O2)cc1 (racemic) |  |  |  | 63.1 |  |  |  |  |  |  |  |  |  | 39.8 | 
12 | N=C(N)c1ccc(OCc2ccc3c(c2)B(O)OC3)cc1 |  |  |  | 10 |  |  |  |  |  |  |  |  |  | 6.31 | 
13 | N=C(N)c1ccc(C2Cc3ccccc3B(O)O2)cc1OCc1ccccc1Cl (racemic) |  | 0.0501 | 10 | 0.631 | 6.31 | 3.16 | 7.94 | 1.58 | 0.251 | 50.1 | 39.8 | 0.00794 | 10 | 0.01 | 
14 | N=C(N)c1ccc(COc2cccc3c2B(O)OC3)cc1 |  |  |  | 501 |  |  |  |  |  |  |  |  |  | 31.6 | 
15 | N=C(N)c1cccc(C2Cc3ccccc3B(O)O2)c1 (racemic) |  |  |  | 0.501 |  |  |  |  |  |  |  |  |  | 3.98 | 
16 | N=C(N)c1ccc(C2Cc3ccc(F)cc3B(O)O2)cc1OCc1cccnc1 (racemic) | 4.66 | 0.0794 | 63.1 | 3.98 | 31.6 | 10 | 10 | 0.316 | 0.316 | > 100 | > 100 | 0.00794 | 10 | 0.00631 | 
17 | N=C(N)c1ccc(CNc2cccc3c2B(O)OC3)cc1 |  |  |  | 7.94 |  |  |  |  |  |  |  |  |  | 200 | 
18 | N=C(N)c1cccc(COc2ccc3c(c2)B(O)OC3)c1 |  |  |  | 158 |  |  |  |  |  |  |  |  |  | 12.6 | 
19 | N=C(N)c1ccc(COc2ccc3c(c2)COB3O)cc1 |  |  |  | 158 |  |  |  |  |  |  |  |  |  | 6.31 | 
